In ChEMBL document CHEMBL4350958, “Rational Design of Short Peptide Variants by Using Kunitzin-RE, an Amphibian-Derived Bioactivity Peptide, for Acquired Potent Broad-Spectrum Antimicrobial and Improved Therapeutic Potential of Commensalism Coinfection of Pathogens” (J Med Chem, 2019):
Active and inactive are the calls of the source. The rule behind the calls is not given here.

What was measured:
Lipid bilayer = test: Induction of membrane disruption in PC/CL large unilamellar vesicles assessed as calcein-entrapped liposome leakage at 1 uM after 15 mins by spectrofluorophotometric assay relative to control; conditions: artificial membrane, 0.25 h
Staphylococcus aureus [1] = test: Bactericidal activity against Staphylococcus aureus ATCC 29213 assessed as reduction in bacterial growth at MBC by time-kill assay; format: functional, organism-based
Outline: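 Time-kill assay. E. coli ATCC 25922, S. aureus ATCC 29213 or C. albicans cgmcc 2.2086 at a final 0.5-1×10^5 CFU mL-1 treated at 1×MBC/MFC. Aliquots collected at different times to calculate survival, with an untreated control. Mean of three independent experiments, each with three technical replicates.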

RAW264.7 = test: Cytotoxicity against mouse RAW264.7 cells assessed as cell viability at 2 to 64 uM measured after 18 to 24 hrs by MTT assay relative to control; format: cell-based; conditions: raw264.7, 64 µM
Outline: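 MTT assay: RAW264.7 cells seeded at 1.0–2.0×10^4 per well and exposed to peptide (2–64 µM) for 18–24 h at 37 °C in 5% CO2. MTT (0.5 mg/mL) added for 4 h, formazan dissolved in DMSO, read at 570 nm. At least three independent experiments with triplicate wells.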

Escherichia coli [2] = test: Induction of cytoplasmic membrane depolarization in Escherichia coli ATCC 25922 assessed as fluorescence intensity at 2 uM up to 3000 secs by DiSC3-5 dye-based fluorescence spectrophotometric method
Outline: (§1)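 Mid-log E. coli ATCC 25922 (OD600 0.05) loaded with 0.4 μM DiSC3-5 and 100 mM K+ in 5 mM HEPES pH 7.4 with 20 mM glucose until fluorescence stabilized. Peptide added in a 1-cm cuvette and fluorescence (ex 622, em 670 nm) recorded 0–3000 s. Triplicate, three biological replicates.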

Escherichia coli [3] = test: Induction of morphological changes in Escherichia coli ATCC 25922 assessed as membrane blebbing at MBD measured after 1 hr by scanning electron microscopic analysis; format: functional, organism-based
Pseudomonas aeruginosa [4] = test: Bactericidal activity against gentamicin-resistant Pseudomonas aeruginosa ATCC 27853 incubated for 24 hrs followed by replating on agar plate and measured after overnight incubation; format: functional, organism-based
Escherichia coli [5] = test: Disruption of plasma membrane integrity in Escherichia coli ATCC 25922 at MBC measured after 30 mins using FITC-labeled compound by propidium iodide staining-based microscopic analysis; format: organism-based
Outline: (§2)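 E. coli ATCC 25922 or S. aureus ATCC 29213 (OD600 0.2) incubated with FITC-labeled peptide at 1×MBC, 37 °C, 30 min. Cells washed, resuspended with PI (10 μg/mL) in PBS, smeared and imaged by superresolution microscopy using 488 and 535 nm filters for FITC and PI. Peptide-free cells served as controls. Three independent scans.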

Escherichia coli [6] = test: Induction of morphological changes in Escherichia coli ATCC 25922 assessed as appearance of visible sparse cytoplasmic distribution at MBD measured after 1 hr by transmission electron microscopic analysis; format: functional, organism-based
Candida albicans [7] = test: Antifungal activity against Candida albicans cgmcc2.2086 infected in C57BL/6 mouse model of keratitis assessed as reduction in fungal hyphae infiltration into corneal stroma at 1 to 5 mg/ml administered as topical eye drop every 5 mins for first 4 hrs and every 30 mins for next 7 hrs measured post-last dose by periodic acid schiff staining-based histological analysis; format: functional, organism-based
Escherichia coli [8] = test: Induction of morphological changes in Escherichia coli ATCC 25922 assessed as membrane creping at MBD measured after 1 hr by scanning electron microscopic analysis; format: functional, organism-based
Escherichia coli [9] = test: Bactericidal activity against Escherichia coli ATCC 25922 assessed as reduction in bacterial growth at MBC measured within 30 mins by time-kill assay relative to control; format: functional; set-up: scale not given: the % may be the effect or the level left
Outline: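 Time-kill assay. Cells at a final 0.5–1 × 10^5 CFU mL−1 were exposed to peptide at 1×MBC. Aliquots were removed at different times to calculate the survival rate against an untreated control. Mean of three independent experiments, each with three technical replicates.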

Staphylococcus aureus [10] = test: Induction of morphological changes in Staphylococcus aureus ATCC 29213 assessed as appearance of intracellular empty areas at MBD measured after 1 hr by transmission electron microscopic analysis; format: functional, organism-based
Escherichia coli [11] = test: Induction of cytoplasmic membrane depolarization in Escherichia coli ATCC 25922 assessed as fluorescence intensity at 4 uM up to 3000 secs by DiSC3-5 dye-based fluorescence spectrophotometric method; outline: as §1
Candida albicans [12] = test: (§3) Antifungal activity against Candida albicans cgmcc2.2086 infected in C57BL/6 mouse model of keratitis assessed as appearance of transparent irises at 1 to 5 mg/ml administered as topical eye drop every 5 mins for first 4 hrs and every 30 mins for next 7 hrs measured post-last dose; format: functional, organism-based
Staphylococcus aureus [13] = test: Bactericidal activity against Staphylococcus aureus ATCC 29213 assessed as reduction in bacterial growth at MBC measured within 30 mins by time-kill assay relative to control; format: functional; set-up: scale not given: the % may be the effect or the level left
Outline: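 Time-kill: cells at a final 0.5–1×10^5 CFU/mL were exposed to peptide at 1×MBC/MFC. Aliquots were removed at intervals to count survivors against an untreated control. Means of three independent experiments, each with three technical replicates.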

Staphylococcus aureus [14] = test: Induction of morphological changes in Staphylococcus aureus ATCC 29213 assessed as […] at MBD measured after 1 hr by transmission electron microscopic analysis; format: functional, organism-based
Candida albicans [15] = test: as §3, with “reduction in fungal colonies in eyeballs” for “appearance of transparent irises”, “at” for “at 1 to”, “dose by agar plate method relative to control” for “dose”; format: functional; set-up: scale not given: the % may be the effect or the level left
Staphylococcus aureus [16] = test: Disruption of plasma membrane integrity in Staphylococcus aureus ATCC 29213 at MBC measured after 30 mins using FITC-labeled compound by propidium iodide staining-based microscopic analysis; format: organism-based; outline: as §2
Escherichia coli [17] = test: Induction of morphological changes in Escherichia coli ATCC 25922 assessed as hole formation at MBD measured after 1 hr by scanning electron microscopic analysis; format: functional, organism-based
Escherichia coli [18] = test: Induction of morphological changes in Escherichia coli ATCC 25922 at MBD measured after 1 hr by atomic force microscopic analysis; format: functional, organism-based
Escherichia coli [19] = test: Induction of morphological changes in Escherichia coli ATCC 25922 assessed as appearance of intracellular empty area at MBD measured after 1 hr by transmission electron microscopic analysis; format: functional, organism-based
Staphylococcus aureus [20] = test: Induction of morphological changes in Staphylococcus aureus ATCC 29213 assessed as sparse distribution of cytoplasm at MBD measured after 1 hr by transmission electron microscopic analysis; format: functional, organism-based
Escherichia coli [21] = test: Induction of morphological changes in Escherichia coli ATCC 25922 assessed as separation between outer membrane and cytoplasmic membrane at MBD measured after 1 hr by transmission electron microscopic analysis; format: functional, organism-based
Escherichia coli [22] = test: Induction of outer membrane permeabilization in Escherichia coli ATCC 25922 at 4 uM by NPN-dye based assay relative to control
Outline: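 Mid-log E. coli ATCC 25922 (OD600 0.2) incubated 30 min with NPN (10 μM) in 5 mM HEPES pH 7.4 with 5 mM glucose, then mixed 1:1 with peptide (1–64 μM). Fluorescence (ex 350/em 420 nm) recorded until it plateaued. Percent NPN uptake calculated relative to no peptide and to 10 μg/mL polymyxin B. Three independent experiments, triplicates.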

Pseudomonas aeruginosa [23] = test: Bactericidal activity against melittin-resistant Pseudomonas aeruginosa ATCC 27853 incubated for 24 hrs followed by replating on agar plate and measured after overnight incubation; format: functional, organism-based

## CC[C@H](C)[C@H](NC(=O)CN)C(=O)NCC(=O)N[C@@H](C)C(=O)N[C@H](C(=O)N[C@@H](CC(C)C)C(=O)N[C@@H](CCCCN)C(=O)N[C@H](C(=O)N[C@@H](CC(C)C)C(=O)N[C@H](C(=O)N[C@H](C(=O)NCC(=O)N[C@@H](CC(C)C)C(=O)N1CCC[C@H]1C(=O)N[C@@H](C)C(=O)N[C@@H](CC(C)C)C(=O)N[C@H](C(=O)N[C@@H](CO)C(=O)N[C@@H](Cc1c[nH]c2ccccc12)C(=O)N[C@H](C(=O)N[C@@H](CCCCN)C(=O)N[C@@H](CCCNC(=N)N)C(=O)N[C@@H](CCCCN)C(=O)N[C@@H](CCCNC(=N)N)C(=O)N[C@@H](CCC(N)=O)C(=O)N[C@@H](CCC(N)=O)C(N)=O)[C@@H](C)CC)[C@@H](C)CC)[C@@H](C)O)[C@@H](C)O)C(C)C)C(C)C [MELITTIN]
Lipid bilayer
  Activity: > 85%
Staphylococcus aureus [1]
  Activity: Active
RAW264.7
  Activity: Toxic
Escherichia coli [2]
  Flu intensity: 4000 a.u.

## H-AARIILRWRFR-NH2
Escherichia coli [3]
  Activity: Active
Pseudomonas aeruginosa [4]
  Activity: Active
Escherichia coli [5]
  Activity: Active
Escherichia coli [6]
  Activity: Active
Candida albicans [7]
  Activity: Active
Escherichia coli [8]
  Activity: Active
Escherichia coli [9]
  Activity: 99.99%
Staphylococcus aureus [10]
  Activity: Active
Escherichia coli [11]
  Flu intensity: 3000 a.u.
Candida albicans [12]
  Activity: Active
Staphylococcus aureus [13]
  Activity: 99.99%
Staphylococcus aureus [14]
  Activity: Active
Candida albicans [15]
  Activity: <=80%
Staphylococcus aureus [16]
  Activity: Active
Escherichia coli [17]
  Activity: Active
Escherichia coli [18]
  Activity: Active
Escherichia coli [19]
  Activity: Active
Staphylococcus aureus [20]
  Activity: Active
Escherichia coli [21]
  Activity: Active
Escherichia coli [22]
  Activity: >=50 - 51%
Pseudomonas aeruginosa [23]
  Activity: Active
